# Experimental data from ChEMBL document CHEMBL4385647, “Design, synthesis and biological evaluation of 3-hydroxyquinazoline-2,4(1H,3H)-diones as dual inhibitors of HIV-1 reverse transcriptase-associated RNase H and integrase” (Bioorg Med Chem, 2019).
# Active and inactive are the calls of the source. The rule behind the calls is not given here.
# How the values were obtained:
# [1] = Inhibition of HIV reverse transcriptase RNase H activity; set-up: species or system Human immunodeficiency virus
# Method in brief: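 Wild-type HIV-1 BH10 RT (20-40 nM), expressed in E. coli, was incubated at 37°C in 50 mM Tris-HCl pH 8.0, 50 mM NaCl, 5 mM MgCl2 and 5% DMSO. Cleaved substrate was quantified over 0.2-100 μM compound against a DMSO-only control. IC50 was taken from dose-response curves.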
# [2] = target: Human immunodeficiency virus type 1 reverse transcriptase (Human immunodeficiency virus 1, UniProt Q72547); assay: Inhibition of HIV1 reverse transcriptase RNase H activity expressed in Escherichia coli using 32P-labeled template 31Trna RNA and DNA oligonucleotide 21P
# [3] = Cytotoxicity in mock-infected human MT4 cells assessed as reduction in cell viability incubated for 5 days by MTT assay; assay type: cell-based
# Method in brief: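 Mock-infected MT-4 cells at 6×10^5 cells/mL were exposed to serial five-fold compound dilutions in triplicate wells in parallel with the infected series. After 5 days, viability was read by MTT at 540 and 690 nm from the median OD of two or three wells.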
# [4] = test system: Human immunodeficiency virus 1; assay: Antiviral activity against HIV1 3B infected in human MT4 cells incubated for 5 days by MTT assay; assay type: functional, organism-based; conditions: Human immunodeficiency virus 1, 3B, MT4, 120 h
# Method in brief: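 MT-4 cells resuspended at 6×10^5 cells/mL and infected with 100-300 CCID50 of HIV-1 IIIB or HIV-2 ROD. Serial five-fold compound dilutions were tested in triplicate wells. After 5 days, viability was measured by MTT reduction with absorbance read at 540 and 690 nm, using the median OD of two or three wells.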
# [5] = Apparent permeability in human Caco2 cells by LC analysis; assay type: ADME, cell-based; conditions: Caco-2
# Method in brief: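 Transport was measured across Caco-2 cell monolayers, with nadolol and metoprolol as controls. Papp (cm/s) was calculated as (dCr/dt)×Vr/(A×C0), where dCr/dt is the cumulative receiver-chamber concentration over time.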
# [6] = target: T1, Human immunodeficiency virus type 1 integrase (Human immunodeficiency virus 1, UniProt Q7ZJM1); assay: Inhibition of strand transfer activity of HIV1 integrase expressed in Escherichia coli using DNA complexes containing 32P-labeled INT1ST and non-labeled INT2
# T1 sequence (Q7ZJM1 whole entry): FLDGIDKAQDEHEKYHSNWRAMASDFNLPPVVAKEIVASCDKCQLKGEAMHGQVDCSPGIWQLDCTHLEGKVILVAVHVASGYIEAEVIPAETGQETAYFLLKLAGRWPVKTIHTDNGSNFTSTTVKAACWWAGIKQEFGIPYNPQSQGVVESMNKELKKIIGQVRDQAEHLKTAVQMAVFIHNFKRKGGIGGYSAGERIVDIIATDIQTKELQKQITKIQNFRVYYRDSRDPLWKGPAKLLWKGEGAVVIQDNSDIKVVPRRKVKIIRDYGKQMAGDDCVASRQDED
# [7] = target: Human immunodeficiency virus type 1 integrase (Human immunodeficiency virus 1) (UniProt Q7ZJM1); assay: Inhibition of strand transfer activity of HIV1 integrase expressed in Escherichia coli at 0.1 to 10 uM using DNA complexes containing 32P-labeled INT1ST and non-labeled INT2
# Human immunodeficiency virus type 1 integrase (Human immunodeficiency virus 1), sequence (Q7ZJM1 as listed by the source): as the sequence (Q7ZJM1 whole entry) above
# Method in brief: (§1)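 Wild-type HIV-1 IN, expressed in E. coli, was assayed for strand transfer with DNA complexes of 32P-labeled INT1ST and unlabeled INT2 at 1% DMSO. Percent inhibition was measured at […].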
# [8] = target: Human immunodeficiency virus type 1 integrase (Human immunodeficiency virus 1) (UniProt Q7ZJM1); assay: Inhibition of strand transfer activity of HIV1 integrase expressed in Escherichia coli at 10 uM using DNA complexes containing 32P-labeled INT1ST and non-labeled INT2; method in brief: as §1
# [9] = target: T1, Human immunodeficiency virus type 1 integrase; assay: Inhibition of HIV integrase strand transfer activity
IC50 [2],SMILES,CC50 at 120 h [3],EC50 [4],further results
–,O=C1Cc2cc(Cc3ccc(-c4ccccc4)cc3)ccc2C(=O)N1O,–,–,IC50 [1]: 0.8 µM
11.7 µM,O=c1[nH]c2cc(NS(=O)(=O)c3ccc(-c4ccccc4)cc3)ccc2c(=O)n1O,> 305 µM,> 305 µM,–
–,NS(=O)(=O)c1ccc(-c2ccc(Cn3cc(O)c(=O)c(C(=O)O)c3)cc2)cc1,–,–,IC50 [1]: 0.65 µM
2.52 µM,O=C(Nc1ccc2c(=O)n(O)c(=O)[nH]c2c1)c1ccccc1,36.6 µM,> 36.6 µM,–
–,CC(C)(C)NCC(O)COc1cccc2c1CC(O)C(O)C2 (stereo unspecified) [NADOLOL],–,–,Papp [5]: 0.09 ×10⁻⁶ cm/s
2.25 µM,O=c1[nH]c2ccc(NS(=O)(=O)c3ccc(F)cc3)cc2c(=O)n1O,199 µM,> 199 µM,–
3.73 µM,O=C(Nc1ccc2c(=O)n(O)c(=O)[nH]c2c1)c1cccc(F)c1,39.8 µM,> 39.8 µM,–
–,NCc1ccc(-c2ccc(Cc3cc(=O)n(O)c4ncccc34)cc2)cc1,–,–,IC50 [1]: 0.045 µM
0.41 µM,O=c1[nH]c2ccc(NS(=O)(=O)c3ccc4ccccc4c3)cc2c(=O)n1O,208 µM,> 208 µM,Papp [5]: < 0.19 ×10⁻⁶ cm/s; IC50 [6]: 0.85 µM
1.98 µM,CC(C)c1ccc(O)c(=O)c(O)c1 [BETA-THUJAPLICINOL],2.83 µM,> 2.83 µM,IC50 [1]: 3.8 µM
4.1 µM,Cc1cccc(S(=O)(=O)Nc2ccc3c(=O)n(O)c(=O)[nH]c3c2)c1,310 µM,> 310 µM,–
–,CCOC(=O)C(=O)CC(=O)/C=C/c1cccn1Cc1ccccc1Cl,–,–,IC50 [1]: 7.3 µM
2.74 µM,Cc1ccc(C(=O)Nc2ccc3c(=O)n(O)c(=O)[nH]c3c2)cc1,10.9 µM,> 10.9 µM,–
4.29 µM,O=C(Nc1ccc2[nH]c(=O)n(O)c(=O)c2c1)c1ccccc1F,168 µM,> 168 µM,–
5.88 µM,CC(C)(C)c1ccc(S(=O)(=O)Nc2ccc3c(=O)n(O)c(=O)[nH]c3c2)cc1,307 µM,> 307 µM,inhibition [7]: Active; inhibition [8]: 50 to 60%
3.73 µM,O=C(Nc1ccc2c(=O)n(O)c(=O)[nH]c2c1)c1ccc(F)cc1,43 µM,> 43 µM,–
1.19 µM,O=c1[nH]c2ccc(NS(=O)(=O)c3ccccc3)cc2c(=O)n1O,213 µM,> 213 µM,–
–,COCCc1ccc(OCC(O)CNC(C)C)cc1 (stereo unspecified) [METOPROLOL],–,–,Papp [5]: 14.7 ×10⁻⁶ cm/s
5.68 µM,O=c1[nH]c2cc(NS(=O)(=O)c3ccc(F)cc3)ccc2c(=O)n1O,> 356 µM,> 356 µM,–
2 µM,O=c1[nH]c2ccc(NS(=O)(=O)c3cccc(C(F)(F)F)c3)cc2c(=O)n1O,176 µM,> 176 µM,–
20.1 µM,O=c1[nH]c2cc(NS(=O)(=O)c3ccc4ccccc4c3)ccc2c(=O)n1O,220 µM,> 220 µM,inhibition [7]: Active; inhibition [8]: 50 to 60%
5.33 µM,O=c1[nH]c2cc(NS(=O)(=O)c3cccc(C(F)(F)F)c3)ccc2c(=O)n1O,80.2 µM,> 80.2 µM,–
–,COc1ccc(Cc2nc(O)c(O)c(C(=O)O)n2)cc1Br,–,–,IC50 [1]: 1.4 µM
3.24 µM,Cc1cc(C)c(S(=O)(=O)Nc2ccc3c(=O)n(O)c(=O)[nH]c3c2)c(C)c1,154 µM,> 154 µM,–
6.09 µM,O=C(Nc1ccc2c(=O)n(O)c(=O)[nH]c2c1)c1ccc(C(F)(F)F)cc1,316 µM,> 316 µM,–
–,O=C(NCc1c(F)cc(F)cc1F)c1cn2c(c(O)c1=O)C(=O)N1[C@H]3CC[C@H](C3)O[C@@H]1C2 [BICTEGRAVIR],–,–,IC50 [9]: 0.0075 µM
–,Cc1nnc(C(=O)NC(C)(C)c2nc(C(=O)NCc3ccc(F)cc3)c(O)c(=O)n2C)o1,6.51 µM,0.015 µM,–
